In ChEMBL document CHEMBL1155646, “Kinmoonosides A-C, three new cytotoxic saponins from the fruits of Acacia concinna, a medicinal plant collected in myanmar” (2000):
pEC50: −log10 of the molar value.

System: HT-1080
Test: Cytotoxicity against human HT1080 cells by 3-(4,5-dimethylthiazol-2-yl)-[…] bromide assay
Assay type: functional
Conditions: read-out: ED50 (the source's name)
How it was run: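 Human HT-1080 fibrosarcoma cells were tested in a standard tetrazolium (MTT) viability assay following an earlier published protocol. Potency was reported as ED50, given in µg/mL and also converted to µM.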

C=CC(C)(O)CC/C=C(\C)C(=O)O (centres undefined) [MENTHIAFOLIC ACID]
EC50: > 100 µg/mL

C=CC1(C)CCC(C(CO)C(=O)O)O1 (centres undefined)
EC50: > 100 µg/mL

C=CC(C)(CC/C=C(\C)C(=O)O)O[C@@H]1O[C@H](C)[C@@H](O)[C@H](O)[C@H]1O (mixture of isomers)
EC50: > 100 µg/mL

C=CC(C)(O)CC/C=C(\CO)C(=O)O[C@H]1[C@H](O)[C@@H](O)[C@H](O[C@](C)(C=C)CC/C=C(\CO)C(=O)O[C@H]2C[C@]3(C(=O)O[C@@H]4O[C@H](CO)[C@@H](O)[C@H](O)[C@H]4O[C@@H]4O[C@@H](C)[C@H](O[C@H]5O[C@@H](CO)[C@H](O)[C@H]5O)[C@@H](O[C@@H]5O[C@H](CO)[C@@H](O)[C@H](O)[C@H]5O)[C@H]4O)[C@H](O)C[C@]4(C)C(=CC[C@@H]5[C@@]6(C)CC[C@H](O[C@@H]7O[C@H](CO[C@@H]8OC[C@H](O)[C@H](O)[C@H]8O)[C@@H](O)[C@H](O)[C@H]7O[C@@H]7O[C@H](CO)[C@@H](O)[C@H](O)[C@H]7O)C(C)(C)[C@@H]6CC[C@]54C)[C@@H]3CC2(C)C)O[C@@H]1C (some centres undefined) [KINMOONOSIDE B]
pEC50: 6.04

C=CC(C)(O)CC/C=C(\CO)C(=O)O[C@H]1C[C@]2(C(=O)O[C@@H]3O[C@H](CO)[C@@H](O)[C@H](O)[C@H]3O[C@@H]3O[C@@H](C)[C@H](O[C@H]4O[C@@H](CO)[C@H](O)[C@H]4O)[C@@H](O[C@@H]4O[C@H](CO)[C@@H](O)[C@H](O)[C@H]4O)[C@H]3O)[C@H](O)C[C@]3(C)C(=CC[C@@H]4[C@@]5(C)CC[C@H](O[C@@H]6O[C@H](CO[C@@H]7OC[C@H](O)[C@H](O)[C@H]7O)[C@@H](O)[C@H](O)[C@H]6O[C@@H]6O[C@H](CO)[C@@H](O)[C@H](O)[C@H]6O)C(C)(C)[C@@H]5CC[C@]43C)[C@@H]2CC1(C)C (some centres undefined)
pEC50: 5.55

C=CC(C)(O)CC/C=C(\CO)C(=O)O[C@H]1[C@H](O)[C@@H](O)[C@H](O[C@@](C)(C=C)CC/C=C(\CO)C(=O)O[C@H]2C[C@]3(C(=O)O[C@@H]4O[C@H](CO)[C@@H](O)[C@H](O)[C@H]4O[C@@H]4O[C@@H](C)[C@H](O[C@H]5O[C@@H](CO)[C@H](O)[C@H]5O)[C@@H](O[C@@H]5O[C@H](CO)[C@@H](O)[C@H](O)[C@H]5O)[C@H]4O)[C@H](O)C[C@]4(C)C(=CC[C@@H]5[C@@]6(C)CC[C@H](O[C@@H]7O[C@H](CO[C@@H]8OC[C@H](O)[C@H](O)[C@H]8O)[C@@H](O)[C@H](O)[C@H]7O[C@@H]7O[C@H](CO)[C@@H](O)[C@H](O)[C@H]7O)C(C)(C)[C@@H]6CC[C@]54C)[C@@H]3CC2(C)C)O[C@@H]1C (some centres undefined) [KINMOONOSIDES A]
pEC50: 6.15

C=CC(C)(O)CC/C=C(\CO)C(=O)O[C@H]1[C@H](O)[C@@H](O)C(O)O[C@@H]1C (some centres undefined)
EC50: > 100 µg/mL

CC1(C)C[C@H]2C3=CC[C@@H]4[C@@]5(C)CC[C@H](O[C@@H]6O[C@H](CO[C@@H]7OC[C@H](O)[C@H](O)[C@H]7O[C@@H]7OC[C@@H](O)[C@H](O)[C@H]7O)[C@@H](O)[C@H](O)[C@H]6O[C@@H]6O[C@H](CO)[C@@H](O)[C@H](O)[C@H]6O)C(C)(C)[C@@H]5CC[C@@]4(C)[C@]3(C)C[C@@H](O)[C@@]23C[C@@H]1OC3=O
EC50: > 100 µg/mL

C=CC(C)(CC/C=C(\CO)C(=O)O)O[C@@H]1O[C@H](C)[C@@H](O)[C@H](O)[C@H]1O (some centres undefined)
EC50: > 100 µg/mL

CC1(C)C[C@H]2C3=CC[C@@H]4[C@@]5(C)CC[C@H](O[C@@H]6O[C@H](CO[C@@H]7OC[C@H](O)[C@H](O)[C@H]7O)[C@@H](O)[C@H](O)[C@H]6O[C@@H]6O[C@H](CO)[C@@H](O)[C@H](O)[C@H]6O)C(C)(C)[C@@H]5CC[C@@]4(C)[C@]3(C)C[C@@H](O)[C@@]2(C(=O)O)C[C@@H]1O
EC50: > 100 µg/mL

CC(=O)N[C@H]1[C@H](O[C@H]2CC[C@]3(C)[C@H]4CC=C5[C@@H]6CC(C)(C)[C@@H](O)C[C@]6(C(=O)O)[C@H](O)C[C@@]5(C)[C@]4(C)CC[C@H]3C2(C)C)O[C@H](CO[C@@H]2OC[C@H](O)[C@H](O)[C@H]2O[C@@H]2OC[C@@H](O)[C@H](O)[C@H]2O)[C@@H](O)[C@@H]1O [PROSAPOGENIN 2]
EC50: > 100 µg/mL

C[C@H]1O[C@@H](OC[C@H]2O[C@@H](O[C@H]3CC[C@]4(C)[C@H]5CC=C6[C@@H]7CC(C)(C)[C@@H](O)C[C@]7(C(=O)O)[C@H](O)C[C@@]6(C)[C@]5(C)CC[C@H]4C3(C)C)[C@H](O[C@@H]3O[C@H](CO)[C@@H](O)[C@H](O)[C@H]3O)[C@@H](O)[C@@H]2O)[C@H](O[C@@H]2OC[C@@H](O)[C@H](O)[C@H]2O)[C@@H](O)[C@H]1O
EC50: > 100 µg/mL

O=c1[nH]cc(F)c(=O)[nH]1 [FLUOROURACIL]
pEC50: 5.10

CC(=O)N[C@H]1[C@H](O[C@H]2CC[C@]3(C)[C@H]4CC=C5[C@@H]6CC(C)(C)[C@@H](O)C[C@]6(C(=O)O)[C@H](O)C[C@@]5(C)[C@]4(C)CC[C@H]3C2(C)C)O[C@H](CO[C@@H]2OC[C@H](O)[C@H](O)[C@H]2O)[C@@H](O)[C@@H]1O
EC50: > 100 µg/mL
